Measurements published in ChEMBL document CHEMBL5696442, “Discovery of type II inhibitors of TGFβ-activated kinase 1 (TAK1) and mitogen-activated protein kinase kinase kinase kinase 2 (MAP4K2)” (J Med Chem, 2015).

Columns and labels:
[1] = biological target: Tyrosine-protein kinase Blk (Homo sapiens) (UniProt P51451); experiment: Inhibition of BLK (unknown origin) at 10 uM by Ambit Kinomescan binding assay relative to control
[2] = biological target: MAP/microtubule affinity-regulating kinase 3 (Homo sapiens) (UniProt P27448); experiment: Inhibition of MARK3 K1 labeling site in human Huh-7 cells at 10 uM by KiNativ Profiling analysis relative to control; assay type: cell-based
[3] = biological target: Non-receptor tyrosine-protein kinase TYK2 (Homo sapiens) (UniProt P29597); experiment: Inhibition of TYK2 JH1 catalytic domain (unknown origin) at 10 uM by Ambit Kinomescan binding assay relative to control; values are per cent of control
Chain of Non-receptor tyrosine-protein kinase TYK2 (Homo sapiens) (P29597 whole entry, the tested form may be a part): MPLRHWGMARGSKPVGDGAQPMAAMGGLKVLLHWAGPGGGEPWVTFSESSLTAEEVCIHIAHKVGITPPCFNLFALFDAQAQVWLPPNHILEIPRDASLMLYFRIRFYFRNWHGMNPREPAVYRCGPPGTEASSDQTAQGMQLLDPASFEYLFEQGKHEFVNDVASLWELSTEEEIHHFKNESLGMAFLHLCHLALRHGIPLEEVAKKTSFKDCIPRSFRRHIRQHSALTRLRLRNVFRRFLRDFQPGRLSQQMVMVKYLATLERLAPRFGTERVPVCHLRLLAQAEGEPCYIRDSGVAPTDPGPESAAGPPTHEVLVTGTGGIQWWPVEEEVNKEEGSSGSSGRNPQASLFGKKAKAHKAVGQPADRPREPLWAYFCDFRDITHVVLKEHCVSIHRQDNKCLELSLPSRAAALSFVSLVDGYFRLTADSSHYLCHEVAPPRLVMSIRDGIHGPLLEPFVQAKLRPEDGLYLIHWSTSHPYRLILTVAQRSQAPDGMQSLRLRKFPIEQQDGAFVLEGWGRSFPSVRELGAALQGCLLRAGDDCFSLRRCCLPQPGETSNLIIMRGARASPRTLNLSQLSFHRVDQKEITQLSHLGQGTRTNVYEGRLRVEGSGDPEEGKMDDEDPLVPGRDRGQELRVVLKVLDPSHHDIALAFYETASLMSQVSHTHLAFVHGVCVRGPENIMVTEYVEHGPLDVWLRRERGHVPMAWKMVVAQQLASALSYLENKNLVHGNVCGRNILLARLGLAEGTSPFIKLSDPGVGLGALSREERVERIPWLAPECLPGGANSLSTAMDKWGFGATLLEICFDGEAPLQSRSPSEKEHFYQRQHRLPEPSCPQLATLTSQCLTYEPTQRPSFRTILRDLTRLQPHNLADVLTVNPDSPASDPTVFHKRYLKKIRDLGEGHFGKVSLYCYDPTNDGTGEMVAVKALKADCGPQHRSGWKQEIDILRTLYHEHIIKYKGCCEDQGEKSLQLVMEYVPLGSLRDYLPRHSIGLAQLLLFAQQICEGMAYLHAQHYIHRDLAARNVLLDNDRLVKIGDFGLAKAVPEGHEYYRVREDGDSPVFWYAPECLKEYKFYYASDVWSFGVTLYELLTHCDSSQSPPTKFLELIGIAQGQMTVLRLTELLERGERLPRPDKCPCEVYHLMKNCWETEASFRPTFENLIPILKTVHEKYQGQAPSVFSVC

[4] = biological target: T1, Ephrin type-B receptor 2 (Homo sapiens) (UniProt P29323); experiment: Inhibition of EPHB2 (unknown origin) at 1 uM by Ambit Kinomescan binding assay relative to control
T1 sequence (whole entry): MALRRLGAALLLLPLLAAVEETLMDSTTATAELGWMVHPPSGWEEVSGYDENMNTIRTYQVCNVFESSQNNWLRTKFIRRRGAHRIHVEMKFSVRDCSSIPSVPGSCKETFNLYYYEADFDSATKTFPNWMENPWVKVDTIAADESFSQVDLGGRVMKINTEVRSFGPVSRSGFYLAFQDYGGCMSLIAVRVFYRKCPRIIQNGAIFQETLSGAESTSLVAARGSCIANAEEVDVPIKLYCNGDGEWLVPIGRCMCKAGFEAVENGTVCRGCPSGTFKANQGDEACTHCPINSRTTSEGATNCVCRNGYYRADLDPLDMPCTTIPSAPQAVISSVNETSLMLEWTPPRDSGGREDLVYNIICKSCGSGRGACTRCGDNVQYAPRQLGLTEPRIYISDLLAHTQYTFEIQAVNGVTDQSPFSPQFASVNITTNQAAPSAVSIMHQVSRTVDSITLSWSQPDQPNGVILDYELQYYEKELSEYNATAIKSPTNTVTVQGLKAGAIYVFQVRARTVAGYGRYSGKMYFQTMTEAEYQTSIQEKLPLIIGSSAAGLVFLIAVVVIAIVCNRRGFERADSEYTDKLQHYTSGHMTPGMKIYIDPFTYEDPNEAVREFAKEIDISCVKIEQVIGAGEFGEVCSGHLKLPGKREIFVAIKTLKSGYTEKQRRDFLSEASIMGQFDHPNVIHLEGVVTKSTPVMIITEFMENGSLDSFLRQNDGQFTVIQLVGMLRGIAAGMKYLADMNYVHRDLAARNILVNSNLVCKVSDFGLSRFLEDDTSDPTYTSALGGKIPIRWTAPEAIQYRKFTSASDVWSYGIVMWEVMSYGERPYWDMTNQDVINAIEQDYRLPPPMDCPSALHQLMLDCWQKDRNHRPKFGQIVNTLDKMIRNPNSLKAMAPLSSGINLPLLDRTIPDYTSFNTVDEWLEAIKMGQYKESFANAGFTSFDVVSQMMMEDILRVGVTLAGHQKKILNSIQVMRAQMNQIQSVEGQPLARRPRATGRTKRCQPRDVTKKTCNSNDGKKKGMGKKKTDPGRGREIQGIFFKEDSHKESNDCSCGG

[5] = biological target: Mitogen-activated protein kinase kinase kinase 13 (Homo sapiens) (UniProt O43283); experiment: Inhibition of LZK (unknown origin) at 1 uM by Ambit Kinomescan binding assay relative to control
[6] = biological target: Myosin-IIIb (Homo sapiens) (UniProt Q8WXR4); experiment: Inhibition of MYO3B (unknown origin) at 1 uM by Ambit Kinomescan binding assay relative to control
Chain of Myosin-IIIb (Homo sapiens) (Q8WXR4 whole entry): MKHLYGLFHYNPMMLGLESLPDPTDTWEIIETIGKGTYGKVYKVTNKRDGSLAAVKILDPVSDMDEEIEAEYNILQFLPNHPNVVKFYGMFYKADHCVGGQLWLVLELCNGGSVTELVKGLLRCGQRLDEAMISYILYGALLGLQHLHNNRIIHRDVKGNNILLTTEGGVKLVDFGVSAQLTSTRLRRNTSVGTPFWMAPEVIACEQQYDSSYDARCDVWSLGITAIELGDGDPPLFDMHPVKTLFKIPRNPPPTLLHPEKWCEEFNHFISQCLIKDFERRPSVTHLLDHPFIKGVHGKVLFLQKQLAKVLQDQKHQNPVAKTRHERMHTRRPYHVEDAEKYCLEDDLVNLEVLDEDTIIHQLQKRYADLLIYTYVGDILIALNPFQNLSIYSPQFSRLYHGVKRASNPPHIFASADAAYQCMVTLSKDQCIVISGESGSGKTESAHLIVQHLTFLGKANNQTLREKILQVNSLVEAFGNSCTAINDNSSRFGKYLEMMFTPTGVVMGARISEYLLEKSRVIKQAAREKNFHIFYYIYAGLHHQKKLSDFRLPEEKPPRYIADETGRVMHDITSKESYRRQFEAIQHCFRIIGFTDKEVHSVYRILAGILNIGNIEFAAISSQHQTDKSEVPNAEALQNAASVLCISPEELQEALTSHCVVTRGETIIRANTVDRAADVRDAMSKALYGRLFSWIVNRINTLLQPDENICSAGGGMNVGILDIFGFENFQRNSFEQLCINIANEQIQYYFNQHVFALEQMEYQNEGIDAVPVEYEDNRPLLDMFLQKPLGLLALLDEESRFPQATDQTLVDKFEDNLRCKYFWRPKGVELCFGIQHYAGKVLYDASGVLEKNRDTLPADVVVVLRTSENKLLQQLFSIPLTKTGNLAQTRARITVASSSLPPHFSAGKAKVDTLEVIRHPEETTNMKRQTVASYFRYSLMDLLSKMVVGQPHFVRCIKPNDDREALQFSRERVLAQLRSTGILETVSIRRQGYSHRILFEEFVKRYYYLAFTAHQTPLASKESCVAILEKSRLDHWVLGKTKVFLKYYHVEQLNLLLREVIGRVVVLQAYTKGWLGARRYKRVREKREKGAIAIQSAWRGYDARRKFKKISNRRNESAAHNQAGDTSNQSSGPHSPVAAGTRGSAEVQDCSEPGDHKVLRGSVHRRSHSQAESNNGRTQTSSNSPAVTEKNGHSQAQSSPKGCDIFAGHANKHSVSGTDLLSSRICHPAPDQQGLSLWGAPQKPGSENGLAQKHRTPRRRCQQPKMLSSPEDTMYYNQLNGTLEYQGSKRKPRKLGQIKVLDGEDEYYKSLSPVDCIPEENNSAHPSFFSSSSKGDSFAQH
Outline: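 In vitro ATP-site competition binding assay against a panel of over 420 kinases (KinomeScan), with compound tested at 10 or 1 μM.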

[7] = biological target: STE20-like serine/threonine-protein kinase (Homo sapiens) (UniProt Q9H2G2); experiment: Inhibition of SLK Lys2 labeling site harbouring DLKAGNILFTLDGDIK in human A-375 cells at 5 uM by KiNativ Profiling analysis relative to control; assay type: cell-based
[8] = biological target: T2, Scaffold protein ILK (Homo sapiens) (UniProt Q13418); experiment: Inhibition of ILK Lys1 labeling site in human A-375 cells at 0.05 uM by KiNativ Profiling analysis relative to control; assay type: cell-based
T2 sequence (whole entry): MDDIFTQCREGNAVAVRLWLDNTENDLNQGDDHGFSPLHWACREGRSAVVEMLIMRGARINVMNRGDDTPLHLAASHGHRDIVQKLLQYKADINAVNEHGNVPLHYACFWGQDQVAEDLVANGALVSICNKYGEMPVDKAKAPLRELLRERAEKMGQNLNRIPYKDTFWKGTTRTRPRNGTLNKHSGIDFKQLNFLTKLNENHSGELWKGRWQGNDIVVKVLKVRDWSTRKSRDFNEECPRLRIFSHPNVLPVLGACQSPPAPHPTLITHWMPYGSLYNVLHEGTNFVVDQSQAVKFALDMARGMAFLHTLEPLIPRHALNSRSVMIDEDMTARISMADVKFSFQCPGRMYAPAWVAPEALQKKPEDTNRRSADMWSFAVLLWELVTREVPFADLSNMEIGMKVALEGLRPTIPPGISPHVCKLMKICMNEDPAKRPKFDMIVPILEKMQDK

[9] = biological target: Tyrosine-protein kinase Fyn (Homo sapiens) (UniProt P06241); experiment: Inhibition of FYN ACT labeling site in human Huh-7 cell lysate at 1 uM by KiNativ Profiling analysis relative to control; assay type: subcellular
Chain of Tyrosine-protein kinase Fyn (Homo sapiens) (P06241 2-537 limits assumed): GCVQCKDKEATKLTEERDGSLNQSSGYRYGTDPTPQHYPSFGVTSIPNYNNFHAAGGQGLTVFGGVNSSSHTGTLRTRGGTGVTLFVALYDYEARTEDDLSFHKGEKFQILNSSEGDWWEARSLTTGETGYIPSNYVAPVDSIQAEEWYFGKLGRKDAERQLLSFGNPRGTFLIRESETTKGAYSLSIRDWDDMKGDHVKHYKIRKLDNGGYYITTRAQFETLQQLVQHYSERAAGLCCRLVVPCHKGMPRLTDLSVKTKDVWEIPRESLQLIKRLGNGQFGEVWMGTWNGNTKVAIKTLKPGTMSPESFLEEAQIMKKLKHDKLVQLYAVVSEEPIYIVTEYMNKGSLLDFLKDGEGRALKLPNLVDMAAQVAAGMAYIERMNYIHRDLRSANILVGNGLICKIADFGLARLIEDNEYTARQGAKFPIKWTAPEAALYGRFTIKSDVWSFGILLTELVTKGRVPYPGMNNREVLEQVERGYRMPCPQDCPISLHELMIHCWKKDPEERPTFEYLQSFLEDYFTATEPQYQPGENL

[10] = biological target: Epidermal growth factor receptor (Homo sapiens) (UniProt P00533); experiment: Inhibition of EGFR Lys1 labeling site harbouring IPVAIKELR in human Huh-7 cell lysate at 1 uM by KiNativ Profiling analysis relative to control; assay type: subcellular
[11] = biological target: Hepatocyte growth factor receptor (Homo sapiens) (UniProt P08581); experiment: Inhibition of MET ACT labeling site in human Huh-7 cell lysate at 1 uM by KiNativ Profiling analysis relative to control; assay type: subcellular
[12] = biological target: Serine/threonine-protein kinase Nek3 (Homo sapiens) (UniProt P51956); experiment: Inhibition of NEK3 ACT labeling site in human Huh-7 cell lysate at 1 uM by KiNativ Profiling analysis relative to control; assay type: subcellular
Chain of Serine/threonine-protein kinase Nek3 (Homo sapiens) (P51956 whole entry, the tested form may be a part): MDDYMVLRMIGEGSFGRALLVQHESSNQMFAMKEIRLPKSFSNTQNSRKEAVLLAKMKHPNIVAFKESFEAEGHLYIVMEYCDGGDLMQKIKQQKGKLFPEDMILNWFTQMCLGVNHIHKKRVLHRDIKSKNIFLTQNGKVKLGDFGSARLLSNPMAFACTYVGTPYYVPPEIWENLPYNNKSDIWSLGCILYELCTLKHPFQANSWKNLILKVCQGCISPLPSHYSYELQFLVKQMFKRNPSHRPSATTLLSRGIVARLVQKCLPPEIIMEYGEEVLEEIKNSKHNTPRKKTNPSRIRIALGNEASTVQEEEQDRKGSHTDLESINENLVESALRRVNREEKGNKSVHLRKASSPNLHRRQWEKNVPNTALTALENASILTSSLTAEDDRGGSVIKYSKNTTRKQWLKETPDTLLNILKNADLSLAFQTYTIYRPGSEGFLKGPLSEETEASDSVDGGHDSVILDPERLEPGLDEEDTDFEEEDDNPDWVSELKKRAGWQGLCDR

[13] = biological target: Ribosomal protein S6 kinase alpha-3 (Homo sapiens) (UniProt P51812); experiment: Inhibition of RSK2 domain1 ACT labeling site harbouring LTDFGLSKESIDHEKK in human Huh-7 cell lysate at 1 uM by KiNativ Profiling analysis relative to control; assay type: subcellular
[14] = biological target: Myosin light chain kinase, smooth muscle (Homo sapiens) (UniProt Q15746); experiment: Inhibition of smMLCK Lys2 labeling site in human Huh-7 cell lysate at 1 uM by KiNativ Profiling analysis relative to control; assay type: subcellular
[15] = biological target: Tyrosine-protein kinase ABL1 (Homo sapiens, UniProt P00519); experiment: Inhibition of ABL ACT labeling site in human Huh-7 cells at 1 uM by KiNativ Profiling analysis relative to control; assay type: cell-based
[16] = biological target: Cyclin-dependent kinase 11B (Homo sapiens) (UniProt P21127); experiment: Inhibition of PITSLRE Lys2 labeling site in human Huh-7 cells at 1 uM by KiNativ Profiling analysis relative to control; assay type: cell-based
Chain of Cyclin-dependent kinase 11B (Homo sapiens) (P21127 whole entry): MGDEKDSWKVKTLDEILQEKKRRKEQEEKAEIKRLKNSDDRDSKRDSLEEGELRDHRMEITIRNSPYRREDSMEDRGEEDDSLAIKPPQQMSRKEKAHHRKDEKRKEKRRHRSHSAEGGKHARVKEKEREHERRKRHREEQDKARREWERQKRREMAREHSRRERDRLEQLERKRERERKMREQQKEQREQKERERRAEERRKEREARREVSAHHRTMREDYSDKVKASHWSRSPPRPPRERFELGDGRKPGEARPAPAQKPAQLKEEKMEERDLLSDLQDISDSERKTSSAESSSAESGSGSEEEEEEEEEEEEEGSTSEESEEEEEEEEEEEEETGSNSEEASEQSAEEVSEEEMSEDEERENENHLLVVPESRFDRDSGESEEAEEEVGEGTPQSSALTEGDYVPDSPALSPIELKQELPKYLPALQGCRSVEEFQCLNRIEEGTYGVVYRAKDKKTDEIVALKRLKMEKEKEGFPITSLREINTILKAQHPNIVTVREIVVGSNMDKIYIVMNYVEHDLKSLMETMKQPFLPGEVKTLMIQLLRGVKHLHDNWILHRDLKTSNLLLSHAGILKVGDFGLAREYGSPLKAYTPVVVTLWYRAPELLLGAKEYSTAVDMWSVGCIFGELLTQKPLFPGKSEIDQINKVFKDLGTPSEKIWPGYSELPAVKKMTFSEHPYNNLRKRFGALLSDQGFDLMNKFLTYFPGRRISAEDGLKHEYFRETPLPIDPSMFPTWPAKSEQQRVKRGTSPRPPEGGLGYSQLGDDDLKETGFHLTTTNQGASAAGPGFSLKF

Chain of Tyrosine-protein kinase Blk (Homo sapiens) (P51451 2-505 limits assumed): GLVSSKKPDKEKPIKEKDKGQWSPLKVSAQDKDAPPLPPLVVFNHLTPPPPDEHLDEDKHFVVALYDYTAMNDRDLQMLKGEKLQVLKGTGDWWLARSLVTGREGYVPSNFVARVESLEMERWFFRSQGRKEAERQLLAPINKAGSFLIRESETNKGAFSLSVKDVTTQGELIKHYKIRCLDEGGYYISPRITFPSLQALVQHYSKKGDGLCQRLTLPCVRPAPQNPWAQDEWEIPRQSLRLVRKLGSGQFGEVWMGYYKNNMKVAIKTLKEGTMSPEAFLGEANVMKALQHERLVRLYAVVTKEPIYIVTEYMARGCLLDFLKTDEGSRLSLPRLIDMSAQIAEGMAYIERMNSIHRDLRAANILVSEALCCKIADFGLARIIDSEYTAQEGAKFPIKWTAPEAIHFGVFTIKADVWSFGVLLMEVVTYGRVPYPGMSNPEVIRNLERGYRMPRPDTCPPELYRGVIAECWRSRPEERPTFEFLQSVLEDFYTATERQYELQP

`CCN1CCN(Cc2ccc(NC(=O)c3ccc(C)c(Oc4ccnc5[nH]ccc45)c3)cc2C(F)(F)F)CC1` was tested, and the inhibition [1] was 0.45%, the inhibition [2] was -7.2% and the residual activity [3] was 0%.

Molecule `CCN1CCN(Cc2ccc(NC(=O)c3ccc(C)c(/C=C/c4cnc5[nH]ccc5c4OC)c3)cc2C(F)(F)F)CC1` has an inhibition [4] of 5.8%, an inhibition [5] of 82% and an inhibition [6] of 84%. It also gave an inhibition [7] of 12.2% and an inhibition [8] of 3.9%.

`CNc1cc(Oc2cc(C(=O)Nc3cc(N4CCN(C)CC4)cc(C(F)(F)F)c3)ccc2C)ncn1` gave an inhibition [9] of 22%, an inhibition [10] of 4.5% and an inhibition [11] of 2%. The inhibition [12] was 9.3%, the inhibition [13] was -2.2% and the inhibition [14] was -5.1%. For the same molecule, the inhibition [15] was 31.6% and the inhibition [16] was 15.6%.
